Holding throughout (format): functional
Test [1] is filed under the species Rattus norvegicus. In words: Oral estrogenic potency (E) relative to ethynylestradiol (EE) in rats. In outline:
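Rats given compound orally by gavage once daily for 3 consecutive days; vehicle-only control; 10 animals/group. Autopsy 24 h after last dose; uteri excised, cleaned, blotted and weighed to nearest 0.2 mg. Regression lines for standard (ethynylestradiol) and test compound constructed and compared to derive relative potency.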

Test [2] is filed under the species Rattus norvegicus. In words: Oral antifertility potency (A) relative to ethynylestradiol (EE) in rats. In outline: (§1)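 Mated cycling adult female rats (cohabited with males on proestrus night; sperm in vaginal washings) dosed orally by gavage in sesame oil once daily for 7 consecutive days; vehicle control; 10 rats/group. Killed about day 8; uteri examined for presence and condition of conceptuses. Potency from comparison with regression line of standard ethynylestradiol.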

Test [3] is filed under the species Rattus norvegicus. The experiment in a line: Oral antifertility potency (A) relative to ethynylestradiol (EE) in rats. In outline:
as §1

Structures are written as SMILES. A value given as a limit tells only on which side of the number the result lay.

Turning to `C#C[C@]1(O)CCC2C3C=Cc4cc(O)ccc4C3CCC21C` (stereo partly drawn), the Potency in the test listed under Rattus norvegicus [1] was 2%; in the test filed under Rattus norvegicus [2] it was 20%.

`C#C[C@]1(O)CCC2c3ccc4cc(O)ccc4c3CCC21C` (stereo partly drawn): the Potency in the test filed under Rattus norvegicus [1] was 0.6%; in the test filed under Rattus norvegicus [2], 10%.

In the case of `CC[Si](C#C[C@]1(O)CCC2=C3C=Cc4cc(O)ccc4C3CCC21C)(CC)CC` (stereo partly drawn), the results for the Potency in the test listed under Rattus norvegicus [1] and in the test filed under Rattus norvegicus [2] were 1% and 66%, respectively.

Consider `C#C[C@]1(O)CC[C@H]2[C@@H]3CCc4cc(O)ccc4[C@H]3[C@@H](O)C[C@@]21C`, for which the Potency came out at 0.8% in the test listed under Rattus norvegicus [1] and 200% in the test listed under Rattus norvegicus [2].

Regarding `C#C[C@]1(O)CC[C@H]2[C@@H]3CCc4ccccc4[C@H]3CC[C@@]21C`, the values for the Potency in the test listed under Rattus norvegicus [1] and in the test listed under Rattus norvegicus [2] were 31% and 33%, respectively.

As to `C#C[C@]1(O)CC[C@H]2[C@@H]3[C@H](O)Cc4cc(O)ccc4[C@H]3CC[C@@]21C`, the Potency was determined as 0.1% in the test filed under Rattus norvegicus [1] and 66% in the test filed under Rattus norvegicus [2].

With `C#C[C@]1(O)CC[C@H]2[C@@H]3CCc4cc(O)c(CN(CCC)CCC)cc4[C@H]3CC[C@@]21C`, the results for the Potency in the test listed under Rattus norvegicus [1] and in the test filed under Rattus norvegicus [3] were 1.3% and more than 2 mg/kg/day, respectively.

`CC[Si](C#C[C@]1(O)CC[C@H]2[C@@H]3C[C@H](O)c4cc(O)ccc4[C@H]3CC[C@@]21C)(CC)CC`: the Potency in the test listed under Rattus norvegicus [1] turned out to be 38%; in the test filed under Rattus norvegicus [2], 300%.

As to `C#C[C@]1(O)CC[C@H]2[C@@H]3CCc4cc(O)c(OC)cc4[C@H]3CC[C@@]21C`, the Potency in the test filed under Rattus norvegicus [1] is 0.3%; in the test listed under Rattus norvegicus [3] it was more than 2 mg/kg/day.

Regarding `CCCN(CCC)Cc1cc2c(cc1O)CC[C@@H]1[C@@H]2CC[C@@]2(C)[C@H]1CC[C@@]2(O)C#C[Si](CC)(CC)CC`, the Potency is 0.3% in the test listed under Rattus norvegicus [1] and more than 1 mg/kg/day in the test filed under Rattus norvegicus [3].

Consider `CC[Si](C#C[C@]1(O)CC[C@H]2[C@@H]3CCc4ccccc4[C@H]3CC[C@@]21C)(CC)CC`, for which the Potency in the test filed under Rattus norvegicus [1] stood at 13%; in the test filed under Rattus norvegicus [2], 100%.

With `CC[Si](C#C[C@]1(O)C(C)C[C@H]2[C@@H]3CCc4cc(O)ccc4[C@H]3CC[C@@]21C)(CC)CC` (stereo partly drawn), the Potency in the test listed under Rattus norvegicus [1] is 0.2%; in the test filed under Rattus norvegicus [3], more than 0.8 mg/kg/day.

With `CC[Si](C#C[C@]1(O)CC[C@H]2[C@@H]3CCc4cc(OC)ccc4[C@H]3CC[C@@]21C)(CC)CC`, the values for the Potency in the test filed under Rattus norvegicus [1] and in the test filed under Rattus norvegicus [3] were 1.8% and more than 2 mg/kg/day, respectively.

As for `C=CCc1c(O)ccc2c1CC[C@@H]1[C@@H]2CC[C@@]2(C)[C@H]1CC[C@@]2(O)C#C[Si](CC)(CC)CC`, the Potency was 0% in the test filed under Rattus norvegicus [1] and more than 3 mg/kg/day in the test listed under Rattus norvegicus [3].

`CC[Si](C#C[C@]1(O)CC[C@H]2[C@@H]3[C@H](O)Cc4cc(O)ccc4[C@H]3CC[C@@]21C)(CC)CC`: the Potency in the test listed under Rattus norvegicus [1] worked out at 0.3%; in the test filed under Rattus norvegicus [2], 20%.

Take `C#C[C@]1(O)CC[C@H]2[C@@H]3C[C@@H](C)c4cc(O)ccc4[C@H]3CC[C@@]21C`: the Potency in the test filed under Rattus norvegicus [1] is 1.8%; in the test filed under Rattus norvegicus [3] it was more than 0.5 mg/kg/day.

As for `C#C[C@]1(O)CC[C@H]2[C@@H]3[C@H](O)[C@H](O)c4cc(O)ccc4[C@H]3CC[C@@]21C`, the values for the Potency in the test listed under Rattus norvegicus [1] and in the test filed under Rattus norvegicus [3] were 0.3% and more than 0.5 mg/kg/day, respectively.

Take `C#C[C@]1(O)CC[C@H]2[C@@H]3CCc4cc(O)c(C)cc4[C@H]3CC[C@@]21C`: the Potency in the test filed under Rattus norvegicus [1] is 5.5%; in the test filed under Rattus norvegicus [2], 40%.

Consider `C#C[C@]1(O)CC[C@H]2[C@@H]3C[C@H](O)c4cc(O)ccc4[C@H]3CC[C@@]21C`, for which the Potency in the test listed under Rattus norvegicus [1] was 16%; in the test filed under Rattus norvegicus [3], more than 0.2 mg/kg/day.

For the molecule `CC[Si](C#C[C@]1(O)CC[C@H]2[C@@H]3[C@H](O)[C@H](O)c4cc(O)ccc4[C@H]3CC[C@@]21C)(CC)CC`, the Potency is 0.6% in the test filed under Rattus norvegicus [1] and more than 0.5 mg/kg/day in the test filed under Rattus norvegicus [3].

On to `CC[Si](C#C[C@]1(O)CC[C@H]2[C@@H]3CCc4cc(O)ccc4[C@H]3[C@@H](O)C[C@@]21C)(CC)CC`, for which the Potency in the test listed under Rattus norvegicus [1] is 14.4%; in the test filed under Rattus norvegicus [2], 64%.

For `C#C[C@]1(O)CC(OC)[C@H]2[C@@H]3CCc4cc(OC)ccc4[C@H]3CC[C@@]21C` (stereo partly drawn), the Potency in the test listed under Rattus norvegicus [1] stood at 0.8%; in the test filed under Rattus norvegicus [2] it was 10%.

Regarding `CC[Si](C#C[C@]1(O)CC[C@H]2[C@@H]3C[C@@H](O)c4cc(O)ccc4[C@H]3CC[C@@]21C)(CC)CC`, the Potency is 16% in the test listed under Rattus norvegicus [1] and 40% in the test filed under Rattus norvegicus [2].

With `CC[Si](C#C[C@]1(O)CC[C@H]2[C@@H]3C[C@@H](C)c4cc(O)ccc4[C@H]3CC[C@@]21C)(CC)CC`, the Potency in the test listed under Rattus norvegicus [1] came out at 0.2%; in the test listed under Rattus norvegicus [2] it was 7.5%.

On to `C#C[C@]1(O)C(C)C[C@H]2[C@@H]3CCc4cc(O)ccc4[C@H]3CC[C@@]21C` (stereo partly drawn), for which the results for the Potency in the test listed under Rattus norvegicus [1] and in the test filed under Rattus norvegicus [3] were 0.5% and more than 2 mg/kg/day, respectively.

For the molecule `CC[Si](C#C[C@]1(O)CC[C@H]2[C@@H]3CCc4cc(O)c(OC)cc4[C@H]3CC[C@@]21C)(CC)CC`, the Potency was 0.06% in the test listed under Rattus norvegicus [1] and more than 2.8 mg/kg/day in the test listed under Rattus norvegicus [3].

`CC[Si](C#C[C@]1(O)CC[C@H]2[C@@H]3CCc4cc(O)ccc4[C@H]3CC[C@@]21C)(CC)CC`: the Potency in the test filed under Rattus norvegicus [1] turned out to be 37%; in the test filed under Rattus norvegicus [2], 600%.

Regarding `C#C[C@]1(O)CC[C@H]2[C@@H]3CCc4c(ccc(O)c4CC=C)[C@H]3CC[C@@]21C`, the Potency in the test filed under Rattus norvegicus [1] is 0.1%; in the test listed under Rattus norvegicus [3] it was more than 2 mg/kg/day.

On to `CC[Si](C#C[C@]1(O)CC(OC)[C@H]2[C@@H]3CCc4cc(OC)ccc4[C@H]3CC[C@@]21C)(CC)CC` (stereo partly drawn), for which the Potency is 3% in the test listed under Rattus norvegicus [1] and more than 0.2 mg/kg/day in the test filed under Rattus norvegicus [3].

On to `CC[Si](C#C[C@]1(O)CC[C@H]2[C@@H]3CCc4cc(O)c(C)cc4[C@H]3CC[C@@]21C)(CC)CC`, for which the Potency in the test filed under Rattus norvegicus [1] came out at 2.2%; in the test listed under Rattus norvegicus [2], 40%.

Take `CC[Si](C#C[C@]1(O)CCC2C3C=Cc4cc(O)ccc4C3CCC21C)(CC)CC` (stereo partly drawn): the Potency in the test filed under Rattus norvegicus [1] came to 2%; in the test listed under Rattus norvegicus [2], 200%.

`CC[Si](C#C[C@]1(O)CCCC2C3CCc4cc(O)ccc4C3CCC21C)(CC)CC` (stereo partly drawn): the Potency in the test filed under Rattus norvegicus [1] is 0.1%; in the test listed under Rattus norvegicus [3], more than 2 mg/kg/day.

Take `C#C[C@]1(O)CC[C@H]2[C@@H]3CCc4cc(O)ccc4[C@H]3CC[C@@]21C` [ETHINYL ESTRADIOL]: the Potency in the test listed under Rattus norvegicus [1] and in the test filed under Rattus norvegicus [2] was 100% each time.

As to `C#C[C@]1(O)CC[C@H]2[C@@H]3CCc4cc(OC)ccc4[C@H]3CC[C@@]21C` [MESTRANOL], the Potency is 0.3% in the test filed under Rattus norvegicus [1] and more than 2 mg/kg/day in the test filed under Rattus norvegicus [3].
